Screens: PubChem, several laboratories
The list is not random: actives were taken first. Their share in the collection is about 3.8%.
MrgX1 agonist – agonists of human MrgX1 receptor | Q96LB2 | MrgX1-HEK293 cells, Fluo-4 calcium fluorescence, agonist mode; active compounds read high | B-score at 10 µM | 310,000 compounds, 0.44% hits;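 active = calcium response B-score plate-corrected fluorescence ratio at least 3 library SD, with starting fluorescence B-score inside 5 SD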
Target sequence (Q96LB2 whole entry, looked up): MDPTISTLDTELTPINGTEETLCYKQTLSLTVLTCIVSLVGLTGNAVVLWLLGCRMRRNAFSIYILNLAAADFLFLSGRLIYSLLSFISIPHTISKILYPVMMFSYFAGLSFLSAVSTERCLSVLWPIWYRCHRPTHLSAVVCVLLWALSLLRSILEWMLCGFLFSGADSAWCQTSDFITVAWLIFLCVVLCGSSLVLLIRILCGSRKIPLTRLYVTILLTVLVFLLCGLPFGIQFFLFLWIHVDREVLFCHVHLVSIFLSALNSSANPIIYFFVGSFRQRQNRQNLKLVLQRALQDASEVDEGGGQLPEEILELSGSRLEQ
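Test system: HEK293 cells stably expressing human MrgX1 receptor; Input: fifteen thousand cells per well; Dosing: compound delivered in addition one of three; Schedule: overnight seeding, then 1 h dark dye loading; Technique: Fluo-4 NW calcium fluorescence; Measure: B-scored fluorescence response ratio; Controls: positive and negative controls per plate.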
RGS4 pot – potentiators or activators of RGS4. 310,000 compounds, 0.92% hits. HEK293 M3R/inducible RGS4, carbachol calcium flux Fluo4; active compounds read low. B-score at 10 µM. AID 463111;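 active = B-score of the integrated calcium signal more than 4 SD below the library mean, with starting fluorescence not abnormally high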;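 also: negative B-score means reduced calcium response which marks RGS4 activation or potentiation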
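System – HEK293 FlpIn-TREx cells, stable M3R, doxycycline-inducible RGS4 · Reagent – ECmax carbachol challenge · Times – compound preincubation 20 min at room temperature before agonist · Technique – Fluo4 fluorescence kinetic imaging of calcium · Measure – B score of integrated Fluo4 ratio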
MrgX1 allo act – human MrgX1 positive allosteric modulation, primary screen | MrgX1-HEK293, Fluo-4 calcium flux, FDSS; active compounds read high | B-score at 10 µM | 310,000 compounds, 0.63% hits | Q96LB2;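 active = plate-corrected calcium response at least 3 library SD above typical, normal starting fluorescence, not activating the receptor alone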;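 also: compound read alongside a low EC10 to EC30 dose of BAM8-22 agonist; peak minus trough fluorescence over baseline measured at the second addition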
RGS4 inh – human RGS4 inhibition | P49798 | HEK293 M3R/RGS4 inducible, Fluo-4 calcium flux; active compounds read high; triggered by carbachol at its EC20 | B-score at 10 µM | 310,000 compounds, 0.45% hits | AID 463165;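 active = B-score, a plate-corrected calcium signal, over three deviations above library mean, with baseline fluorescence within five deviations of library mean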;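 also: RGS4 expression induced by doxycycline in cells with stable M3 receptor; B-score is computed from the integrated fluorescence ratio over baseline after carbachol; higher B-score means a larger calcium signal and so more RGS4 inhibition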
Target sequence (P49798 whole entry, looked up): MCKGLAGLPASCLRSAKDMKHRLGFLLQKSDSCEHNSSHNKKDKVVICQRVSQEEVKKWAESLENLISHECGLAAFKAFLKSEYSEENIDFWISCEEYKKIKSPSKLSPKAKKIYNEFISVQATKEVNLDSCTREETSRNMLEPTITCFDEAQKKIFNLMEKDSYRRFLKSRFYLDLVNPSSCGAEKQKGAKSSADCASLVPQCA
MrgX1 antagonist – blocks BAM8-22 activation of human MrgX1 receptor; Q96LB2; AID 588676; MRGX1-HEK293 calcium flux, Fluo-4, BAM8-22 antagonism; active compounds read low; 310,000 compounds, 1.3% hits; B-score at 10 µM;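 active = calcium-response B-score plate-corrected more than 3 library SD below zero, starting fluorescence within 5 deviations, no agonist response on first addition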;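 also: peak minus trough fluorescence over baseline after final BAM8-22 challenge near maximal dose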
Lipid droplet – hepatic lipid droplet formation modulation. AML12 mouse hepatocytes, oleate lipid droplets, BODIPY imaging. inhibition, % at 6.5 µM. 240,000 compounds, 0.4% hits;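 active = lipid droplet intensity inhibited by at least 50%, with more than 500 cells counted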
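Assay system: AML12 mouse liver cells | Compound: 6.5 µM single-point dosing | Schedule: Overnight exposure | Technique: Fluorescence imaging, 20x objective, two fields per well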
Hep lipid conf – confirmation of inhibitors of hepatic lipid droplet formation. shares compounds with Lipid droplet. AML12 mouse hepatocytes, BODIPY lipid droplet imaging; droplets induced with 100 µM oleic acid. inhibition, % at 5.2 µM. 870 compounds, 65% hits. AID 463183;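 active = inhibition of lipid droplet metric at least 50%, with more than 300 cells in each of four replicates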;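 also: plate controls were DMSO with oleic acid for no effect and 5 µM Triacsin-C for full effect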
AML12 cytotox – AML12 hepatocyte cytotoxicity (counter-screen); shares compounds with Lipid droplet; AML12 mouse hepatocytes, DAPI nuclear morphology cytotoxicity imaging; active compounds read high; cells fed 100 µM oleate overnight; z-score at 5 µM; 870 compounds, 3% hits; AID 463200; in the data active = z-score above about 6.3;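 also: compound exposure lasted overnight at 37 °C before fixation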
AML12 tox conf – AML12 hepatocyte cytotoxicity, confirmed. AML12 mouse hepatocyte viability, ATP luminescence; cells loaded with 100 µM oleic acid. shares compounds with Lipid droplet. cytotoxicity, % at 50 µM. 530 tested, under 10 active;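 active = cytotoxicity above 50% in each of four replicates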;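 also: compound exposure lasted overnight at 37 °C before the ATP read; 0% = DMSO-treated cells and 100% = wells with no cells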
* marks the source's active call; other numbers are inactive results.

COc1cc(/C=C2\SC(=S)N(NC(=O)c3ccc(O)c(OC)c3)C2=O)ccc1O was read as MrgX1 agonist inactive, RGS4 pot inactive, MrgX1 allo act inactive, RGS4 inh inactive, MrgX1 antagonist inactive and Lipid droplet 12.
`CNC(=O)c1cc2cc(OC)ccc2n1CCN(C)C` gave MrgX1 agonist inactive, RGS4 pot inactive, MrgX1 allo act inactive, RGS4 inh inactive and MrgX1 antagonist inactive.
`CCCOc1cccc(C(=O)NCCNC(=O)c2ccc(C)nc2)c1` gave MrgX1 agonist inactive, RGS4 pot inactive, MrgX1 allo act inactive, RGS4 inh inactive, MrgX1 antagonist inactive, Lipid droplet 51*, Hep lipid conf 83*, AML12 cytotox -0.15 and AML12 tox conf 4.
`CCCSC1=C(C#N)C(c2cccs2)C(C(=O)Nc2ccccc2)=C(C)N1` (configuration not stated) gave MrgX1 agonist inactive, RGS4 pot inactive, MrgX1 allo act inactive, RGS4 inh inactive, MrgX1 antagonist inactive, Lipid droplet 54*, Hep lipid conf 93*, AML12 cytotox -0.17 and AML12 tox conf -2.
COc1ccc(N=C2C(=Nc3ccc(OC)cc3)N(c3ccc(OC)cc3)C(=S)N2C(=O)c2ccc(OC)cc2)cc1 was read as MrgX1 agonist inactive, RGS4 pot inactive, MrgX1 allo act inactive, RGS4 inh inactive, MrgX1 antagonist inactive, Lipid droplet 87*, Hep lipid conf 113*, AML12 cytotox -0.62 and AML12 tox conf 8.
Screening CCOC(=O)c1cnc(SC)nc1Oc1cccc(NS(=O)(=O)c2ccccc2)c1 returned MrgX1 agonist inactive, RGS4 pot inactive, MrgX1 allo act inactive, RGS4 inh inactive and MrgX1 antagonist inactive.
O=C1C(=O)N(CCN2CCOCC2)C(c2ccccc2F)/C1=C(\O)c1ccc(S(=O)(=O)N2CCOCC2)cc1 (configuration not stated) was read as MrgX1 agonist inactive, RGS4 pot inactive, MrgX1 allo act inactive, RGS4 inh inactive, MrgX1 antagonist inactive and Lipid droplet 7.
CCOc1ccc(CCNC(=O)c2nnc(Cc3ccc(F)cc3)o2)cc1OCC was read as MrgX1 agonist inactive, RGS4 pot inactive, MrgX1 allo act inactive, RGS4 inh inactive, MrgX1 antagonist inactive, Lipid droplet 102*, Hep lipid conf 106*, AML12 cytotox -0.35 and AML12 tox conf 10.
`COc1ccc(/C=C(\C#N)C(=O)OCC(=O)Nc2ccc(C(C)(C)C)cc2)cc1` gave MrgX1 agonist inactive, RGS4 pot inactive, MrgX1 allo act inactive, RGS4 inh inactive, MrgX1 antagonist inactive and Lipid droplet 6.
For Cc1[nH]n(-c2ccc(Cl)cc2)c(=O)c1/C=N/c1nnc(-c2ccccc2)s1 the results were MrgX1 agonist inactive, RGS4 pot inactive, MrgX1 allo act inactive, RGS4 inh inactive, MrgX1 antagonist inactive and Lipid droplet -17.
COc1ccc(C(=O)OC(C)C(=O)NC(C)CCc2ccccc2)cc1OC (configuration not stated) was read as MrgX1 agonist inactive, RGS4 pot inactive, MrgX1 allo act inactive, RGS4 inh inactive, MrgX1 antagonist inactive, Lipid droplet 103*, Hep lipid conf 107*, AML12 cytotox -0.018 and AML12 tox conf 14.
For CCCN1C(=O)/C(=C2/C=Cc3ccccc3N2CC)SC1=S the results were MrgX1 agonist inactive, RGS4 pot inactive, MrgX1 allo act inactive, RGS4 inh inactive, MrgX1 antagonist inactive, Lipid droplet 85*, Hep lipid conf 105*, AML12 cytotox -0.13 and AML12 tox conf 13.
For Cc1ccc(NC(=O)CN(C)S(=O)(=O)c2cccs2)c(Br)c1 the results were MrgX1 agonist inactive, RGS4 pot inactive, MrgX1 allo act inactive, RGS4 inh inactive, MrgX1 antagonist inactive, Lipid droplet 63*, Hep lipid conf 20 and AML12 cytotox -0.33.
CC1CC(C)CN(CCCNC(=O)Cn2cccc2C(=O)c2ccccc2)C1 (configuration not stated) was read as MrgX1 agonist inactive, RGS4 pot inactive, MrgX1 allo act inactive, RGS4 inh inactive, MrgX1 antagonist inactive and Lipid droplet -52.
Screening Cc1ccc(S(=O)(=O)N2CCCCC2CCNC(=O)C(=O)NCc2ccncc2)cc1 (configuration not stated) returned MrgX1 agonist inactive, RGS4 pot inactive, MrgX1 allo act inactive, RGS4 inh inactive and MrgX1 antagonist inactive.
For CCCCOc1ccccc1C(=O)N(Cc1ccco1)C1CCS(=O)(=O)C1 (configuration not stated) the results were MrgX1 agonist inactive, RGS4 pot inactive, MrgX1 allo act inactive, RGS4 inh inactive, MrgX1 antagonist inactive, Lipid droplet 51*, Hep lipid conf 53, AML12 cytotox -0.47 and AML12 tox conf 10.
Screening COc1ccccc1NC(=O)Cn1cc(C(=O)c2ccco2)c2ccccc21 returned MrgX1 agonist inactive, RGS4 pot inactive, MrgX1 allo act inactive, RGS4 inh inactive, MrgX1 antagonist inactive and Lipid droplet -96.
For O=C1NCC(c2ccccc2)C1C(=O)N/N=C\c1ccc(-c2cccc(Cl)c2Cl)o1 (configuration not stated) the results were MrgX1 agonist inactive, RGS4 pot inactive, MrgX1 allo act inactive, RGS4 inh inactive, MrgX1 antagonist inactive and Lipid droplet -6.
Screening N/C(=N\c1nc2c(c(=O)[nH]1)CCCC2)Nc1ccc(Oc2ccccc2)cc1 returned MrgX1 agonist inactive, RGS4 pot inactive, MrgX1 allo act inactive, RGS4 inh inactive, MrgX1 antagonist inactive, Lipid droplet 61*, Hep lipid conf 41 and AML12 cytotox 1.1.
Screening CCOC(=O)c1cc(-c2cccc(C(F)(F)F)c2)nc2nc(SC)[nH]c(=O)c12 returned MrgX1 agonist inactive, RGS4 pot inactive, MrgX1 allo act inactive, RGS4 inh inactive, MrgX1 antagonist inactive and Lipid droplet 12.
CN1CCN(S(=O)(=O)c2cccc(C(=O)Nc3nc(-c4ccccc4)cs3)c2)CC1 was read as MrgX1 agonist inactive, RGS4 pot inactive, MrgX1 allo act inactive, RGS4 inh inactive, MrgX1 antagonist inactive and Lipid droplet 6.
